Laboratory results from ChEMBL document CHEMBL4321796, “Proteolysis Targeting Chimeras for the Selective Degradation of Mcl-1/Bcl-2 Derived from Nonselective Target Binding Ligands” (J Med Chem, 2019).
One block for each molecule: values may come before it. Activity calls are given as the source filed them. No cut-off for these calls is given here.

Experiments:
Type in all cases: cell-based
[1] = target: T1, Protein cereblon/Apoptosis regulator Bcl-2 (Homo sapiens, UniProt P10415+Q96SW2); experiment: Induction of CRBN-mediated Bcl-2 degradation in human HeLa cells by Western blot analysis
T1 sequence (P10415 whole entry, looked up): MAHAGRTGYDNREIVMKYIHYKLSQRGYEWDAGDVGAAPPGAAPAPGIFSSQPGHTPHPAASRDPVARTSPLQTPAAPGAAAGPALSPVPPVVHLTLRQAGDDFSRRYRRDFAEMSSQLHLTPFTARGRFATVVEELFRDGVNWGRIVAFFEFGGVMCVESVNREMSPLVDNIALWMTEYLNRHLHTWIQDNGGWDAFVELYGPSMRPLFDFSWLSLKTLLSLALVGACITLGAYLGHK
T1 sequence (Q96SW2 whole entry, looked up): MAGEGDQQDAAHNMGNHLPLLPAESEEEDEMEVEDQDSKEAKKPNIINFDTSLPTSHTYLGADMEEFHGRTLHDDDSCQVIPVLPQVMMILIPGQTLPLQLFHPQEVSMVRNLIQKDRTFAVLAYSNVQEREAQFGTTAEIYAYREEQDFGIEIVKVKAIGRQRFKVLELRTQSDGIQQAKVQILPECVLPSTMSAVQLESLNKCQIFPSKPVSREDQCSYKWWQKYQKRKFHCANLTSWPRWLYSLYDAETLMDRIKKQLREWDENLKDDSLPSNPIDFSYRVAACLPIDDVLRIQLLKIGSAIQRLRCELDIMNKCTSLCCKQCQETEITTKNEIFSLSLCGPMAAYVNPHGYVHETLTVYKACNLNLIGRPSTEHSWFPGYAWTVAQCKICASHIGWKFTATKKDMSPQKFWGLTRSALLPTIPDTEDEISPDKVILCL

[2] = target: T2, Protein cereblon/Induced myeloid leukemia cell differentiation protein Mcl-1 (Homo sapiens, UniProt Q07820+Q96SW2); experiment: Induction of CRBN-mediated Mcl-1 degradation in human HeLa cells assessed as relative abundance at 10 uM after 12 hrs by Western blot analysis (reference value: 1)
Target sequence in this assay (Q07820 whole entry, looked up): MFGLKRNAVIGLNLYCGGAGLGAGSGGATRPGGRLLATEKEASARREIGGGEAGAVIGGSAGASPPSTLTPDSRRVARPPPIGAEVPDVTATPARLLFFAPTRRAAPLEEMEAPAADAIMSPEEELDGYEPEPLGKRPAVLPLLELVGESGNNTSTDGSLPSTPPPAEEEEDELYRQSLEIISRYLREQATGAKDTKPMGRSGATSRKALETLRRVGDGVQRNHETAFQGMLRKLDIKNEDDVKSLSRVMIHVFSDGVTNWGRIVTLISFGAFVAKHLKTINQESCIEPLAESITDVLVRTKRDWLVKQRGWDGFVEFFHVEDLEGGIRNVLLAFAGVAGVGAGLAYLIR
Target sequence in this assay (Q96SW2 whole entry, looked up): as the sequence (Q96SW2 whole entry, looked up) above

[3] = target: T2, Protein cereblon/Induced myeloid leukemia cell differentiation protein Mcl-1; experiment: Induction of CRBN-mediated Mcl-1 degradation in human HeLa cells assessed as relative abundance at 1 uM after 12 hrs by Western blot analysis (reference value: 1)
Target sequence in this assay (Q07820 whole entry, looked up): as the sequence (Q07820 whole entry, looked up) above
Target sequence in this assay (Q96SW2 whole entry, looked up): as the sequence (Q96SW2 whole entry, looked up) above

[4] = target: T1, Protein cereblon/Apoptosis regulator Bcl-2; experiment: Induction of CRBN-mediated Bcl-2 degradation in human HeLa cells assessed as relative abundance at 10 uM after 12 hrs by Western blot analysis (reference value: 1)
[5] = target: T1, Protein cereblon/Apoptosis regulator Bcl-2; experiment: Induction of CRBN-mediated Bcl-2 degradation in human HeLa cells assessed as relative abundance at 1 uM after 12 hrs by Western blot analysis (reference value: 1)
[6] = target: T1, Protein cereblon/Apoptosis regulator Bcl-2; experiment: Induction of CRBN-mediated Bcl-2 degradation in human HeLa cells assessed as relative abundance at 3 uM after 12 hrs by Western blot analysis (reference value: 1)
[7] = target: T1, Protein cereblon/Apoptosis regulator Bcl-2; experiment: Induction of CRBN-mediated Bcl-2 degradation in human HeLa cells assessed as relative abundance at 0.3 uM after 12 hrs by Western blot analysis (reference value: 1)
[8] = target: T2, Protein cereblon/Induced myeloid leukemia cell differentiation protein Mcl-1; experiment: Induction of CRBN-mediated Mcl-1 degradation in human HeLa cells assessed as relative abundance at 0.1 uM after 12 hrs by Western blot analysis (reference value: 1)
Target sequence in this assay (Q07820 whole entry, looked up): as the sequence (Q07820 whole entry, looked up) above
Target sequence in this assay (Q96SW2 whole entry, looked up): as the sequence (Q96SW2 whole entry, looked up) above

[9] = target: T1, Protein cereblon/Apoptosis regulator Bcl-2; experiment: Induction of CRBN-mediated Bcl-2 degradation in human HeLa cells assessed as relative abundance at 0.1 uM after 12 hrs by Western blot analysis (reference value: 1)
[10] = target: T2, Protein cereblon/Induced myeloid leukemia cell differentiation protein Mcl-1; experiment: Induction of CRBN-mediated Mcl-1 degradation in human HeLa cells assessed as relative abundance at 0.3 uM after 12 hrs by Western blot analysis (reference value: 1)
Target sequence in this assay (Q07820 whole entry, looked up): as the sequence (Q07820 whole entry, looked up) above
Target sequence in this assay (Q96SW2 whole entry, looked up): as the sequence (Q96SW2 whole entry, looked up) above

[11] = target: T2, Protein cereblon/Induced myeloid leukemia cell differentiation protein Mcl-1; experiment: Induction of CRBN-mediated Mcl-1 degradation in human HeLa cells assessed as relative abundance at 3 uM after 12 hrs by Western blot analysis (reference value: 1)
Target sequence in this assay (Q07820 whole entry, looked up): as the sequence (Q07820 whole entry, looked up) above
Target sequence in this assay (Q96SW2 whole entry, looked up): as the sequence (Q96SW2 whole entry, looked up) above

[12] = target: T2, Protein cereblon/Induced myeloid leukemia cell differentiation protein Mcl-1; experiment: Induction of CRBN-mediated Mcl-1 degradation in human HeLa cells assessed as relative abundance at 10 uM measured at 2 hrs by Western blot analysis (reference value: 1)
Outline: (§1)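 HeLa cells in DMEM with 10% FBS, exposed to 10 µM compound over a 0–24 h time course. Mcl-1 and Bcl-2 detected by immunoblot (NP-40 lysis, BCA-equalized SDS-PAGE, PVDF, ECL) and quantified relative to DMSO control; mean ± s.d., n=3 independent samples.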
Target sequence in this assay (Q07820 whole entry, looked up): as the sequence (Q07820 whole entry, looked up) above
Target sequence in this assay (Q96SW2 whole entry, looked up): as the sequence (Q96SW2 whole entry, looked up) above

[13] = target: T2, Protein cereblon/Induced myeloid leukemia cell differentiation protein Mcl-1; experiment: Induction of CRBN-mediated Mcl-1 degradation in human HeLa cells assessed as relative abundance at 10 uM measured at 4 hrs by Western blot analysis (reference value: 1); outline: as §1
[14] = target: T2, Protein cereblon/Induced myeloid leukemia cell differentiation protein Mcl-1; experiment: Induction of CRBN-mediated Mcl-1 degradation in human HeLa cells assessed as relative abundance at 10 uM measured at 8 hrs by Western blot analysis (reference value: 1); outline: as §1
[15] = target: T1, Protein cereblon/Apoptosis regulator Bcl-2; experiment: Induction of CRBN-mediated Bcl-2 degradation in human HeLa cells assessed as relative abundance at 10 uM measured at 20 hrs by Western blot analysis (reference value: 1); outline: as §1
[16] = target: T2, Protein cereblon/Induced myeloid leukemia cell differentiation protein Mcl-1; experiment: Induction of CRBN-mediated Mcl-1 degradation in human HeLa cells assessed as relative abundance at 10 uM measured at 16 hrs by Western blot analysis (reference value: 1); outline: as §1
[17] = target: T2, Protein cereblon/Induced myeloid leukemia cell differentiation protein Mcl-1; experiment: Induction of CRBN-mediated Mcl-1 degradation in human HeLa cells assessed as relative abundance at 10 uM measured at 20 hrs by Western blot analysis (reference value: 1); outline: as §1
[18] = target: T2, Protein cereblon/Induced myeloid leukemia cell differentiation protein Mcl-1; experiment: Induction of CRBN-mediated Mcl-1 degradation in human HeLa cells assessed as relative abundance at 10 uM measured at 24 hrs by Western blot analysis (reference value: 1); outline: as §1
[19] = target: T1, Protein cereblon/Apoptosis regulator Bcl-2; experiment: Induction of CRBN-mediated Bcl-2 degradation in human HeLa cells assessed as relative abundance at 10 uM measured at 2 hrs by Western blot analysis (reference value: 1); outline: as §1
[20] = target: T1, Protein cereblon/Apoptosis regulator Bcl-2; experiment: Induction of CRBN-mediated Bcl-2 degradation in human HeLa cells assessed as relative abundance at 10 uM measured at 4 hrs by Western blot analysis (reference value: 1); outline: as §1
[21] = target: T1, Protein cereblon/Apoptosis regulator Bcl-2; experiment: Induction of CRBN-mediated Bcl-2 degradation in human HeLa cells assessed as relative abundance at 10 uM measured at 8 hrs by Western blot analysis (reference value: 1); outline: as §1
[22] = target: T1, Protein cereblon/Apoptosis regulator Bcl-2; experiment: Induction of CRBN-mediated Bcl-2 degradation in human HeLa cells assessed as relative abundance at 10 uM measured at 16 hrs by Western blot analysis (reference value: 1); outline: as §1
[23] = target: T1, Protein cereblon/Apoptosis regulator Bcl-2; experiment: Induction of CRBN-mediated Bcl-2 degradation in human HeLa cells assessed as relative abundance at 10 uM measured at 24 hrs by Western blot analysis (reference value: 1); outline: as §1
[24] = target: T2, Protein cereblon/Induced myeloid leukemia cell differentiation protein Mcl-1; experiment: Induction of CRBN-mediated Mcl-1 degradation in human HeLa cells at 10 uM measured at 24 hrs by Western blot analysis relative to control; outline: as §1
[25] = target: T2, Protein cereblon/Induced myeloid leukemia cell differentiation protein Mcl-1; experiment: Induction of CRBN-mediated Mcl-1 degradation in human HeLa cells assessed as Mcl-1 removal activity measured at 12 hrs by Western blot analysis
Target sequence in this assay (Q07820 whole entry): as the sequence (Q07820 whole entry, looked up) above
Target sequence in this assay (Q96SW2 whole entry): as the sequence (Q96SW2 whole entry, looked up) above

[26] = target: T2, Protein cereblon/Induced myeloid leukemia cell differentiation protein Mcl-1; experiment: Induction of CRBN-mediated Mcl-1 degradation in human K562 cells incubated for 12 hrs by Western blot analysis
Outline: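 K562 cells kept in RPMI1640 with 10% FBS at 37 °C, 5% CO2. After compound treatment, cells lysed in NP-40 buffer with protease inhibitors. Equal protein run on SDS-PAGE, then immunoblotted; protein levels quantified from the blots.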

Activity [1]: inactive
Structure (SMILES): CN1C(=O)CCC(N2C(=O)c3cccc(NCCOCCOCCNC(=O)CCCCC(=O)NCCN4C(=O)c5cccc6c(Sc7ccc(Br)cc7)ccc(c56)C4=O)c3C2=O)C1=O (stereo unspecified)

fold change (FC) [2]: 0.6
fold change (FC) [3]: 1.1
fold change (FC) [4]: 1.1
fold change (FC) [5]: 1.3
fold change (FC) [6]: 1
fold change (FC) [7]: 1.3
fold change (FC) [8]: 1
fold change (FC) [9]: 1.2
fold change (FC) [10]: 1.1
fold change (FC) [11]: 0.8
fold change (FC) [12]: 1
fold change (FC) [13]: 1
fold change (FC) [14]: 0.9
fold change (FC) [15]: 1.1
fold change (FC) [16]: 0.5
fold change (FC) [17]: 0.3
fold change (FC) [18]: 0.2
fold change (FC) [19]: 1.1
fold change (FC) [20]: 1.2
fold change (FC) [21]: 1.3
fold change (FC) [22]: 1
fold change (FC) [23]: 1.1
Activity [24]: 80%
DC50 [25]: 3.6 µM
Activity [26]: Active
Structure (SMILES): N#CC1=C(NCCC(=O)O)c2ccc(Sc3ccc(Br)cc3)c3cccc(c23)C1=O
